# Compound activity deposited in PubChem by The Scripps Research Institute Molecular Screening Center.
# Hits are enriched below; roughly 1.8% of the tested compounds scored in any of these assays.
# CHRM4 agonist: CHRM4 agonism in calcium assay. P08173. CHO-K1 hM4/Gqi5, Fluo-8 calcium fluorescence; vehicle 0%, full acetylcholine response 100%. activation, % at 3 µM. 0.14% of 360,000 active. AID 624127;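 active = activation above the run mean over all test wells plus 3 SD, cut at about 32% in these data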;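 note: peak over basal fluorescence ratio per well then scaled between controls; 0% = DMSO wells and 100% = acetylcholine at EC100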
# Target sequence (P08173 whole entry, looked up): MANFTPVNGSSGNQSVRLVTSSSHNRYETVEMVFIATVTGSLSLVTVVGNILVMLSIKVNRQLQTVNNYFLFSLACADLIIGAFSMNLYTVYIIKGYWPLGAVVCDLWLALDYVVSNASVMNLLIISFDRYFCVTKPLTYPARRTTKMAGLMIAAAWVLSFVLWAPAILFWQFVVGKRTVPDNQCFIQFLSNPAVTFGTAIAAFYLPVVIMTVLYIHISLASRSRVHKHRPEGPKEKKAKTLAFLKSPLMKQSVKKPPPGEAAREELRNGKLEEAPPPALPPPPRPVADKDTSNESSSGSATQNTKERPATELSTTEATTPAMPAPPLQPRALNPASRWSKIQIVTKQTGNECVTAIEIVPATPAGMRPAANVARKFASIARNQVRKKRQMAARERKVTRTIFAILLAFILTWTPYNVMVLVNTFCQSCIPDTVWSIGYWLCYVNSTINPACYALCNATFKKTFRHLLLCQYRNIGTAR
# CHRM4 antagonist: CHRM4 antagonism in calcium assay. inhibition, % at 3 µM. P08173. 0.73% of 360,000 active. CHO-hM4 cells, ACh EC80, Fluo-8 calcium fluorescence. AID 624125;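 active = inhibition above its plate's cutoff, the mean inhibition of sample wells plus 3 SD, cut at about 27% in these data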;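 note: 0% = acetylcholine EC80 with DMSO and 100% = DMSO without agonist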
# M5 antag: CHRM5 antagonism in calcium assay; CHO-hM5 cells, Fluo-8 calcium fluorescence, ACh EC80; inhibition, % at 3 µM; 0.59% of 360,000 active; AID 624040;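 active = inhibition above a per-plate cutoff, the mean of that plate's test compounds plus 3 SD, cut at about 27% in these data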;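 note: 0% = acetylcholine EC80 with DMSO and 100% = DMSO without agonist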
# M5 PAM: potentiates acetylcholine response at human M5 receptor; P08912; CHO-K1 hM5, Fluo-8 calcium, ACh EC20 PAM; 0% = ACh EC20, 100% = ACh EC100; activation, % at 3 µM; 0.3% of 360,000 active;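 active = activation above the run cutoff, the mean activation of all test compounds plus 3 SD, cut at about 18% in these data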
#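 Assay system: CHO-K1 hM5 cells. Also added: acetylcholine at EC20 concentration, added after compound. Dosing: 3 µM, single dose. Times: compound preincubation 140 s before EC20 acetylcholine addition. Signal: Fluo-8 calcium fluorescence. Measure: % activation relative to EC20 and EC100 ACh responses. Repeats: singlicate, one well per test compound.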
# M4 PAM: positive allosteric modulators of human muscarinic M4 receptor; activation, % at 3 µM; AID 624126; P08173; 0.4% of 360,000 active; CHO-K1 hM4/Gqi5, Fluo-8 calcium fluorescence, ACh EC20; 0% = ACh EC20, 100% = maximal ACh;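 active = activation above its plate's cutoff, the mean activation of sample wells plus 3 SD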
# CHRM5 agonist: CHRM5 agonism in calcium assay; 0.19% of 360,000 active; AID 624037; P08912; CHO-K1 hM5 cells, Fluo-8 calcium fluorescence; 0% DMSO wells, 100% maximal acetylcholine response; activation, % at 3 µM;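 active = activation above the run's mean over test compounds plus 3 SD, cut at about 23% in these data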;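 note: signal is peak over basal fluorescence ratio across the kinetic read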
# * = called active by the depositor.
SMILES,CHRM4 agonist,CHRM4 antagonist,M5 antag,M5 PAM,M4 PAM,CHRM5 agonist
O=c1[nH]c2ccccc2c2nc(-c3cccc(S(=O)(=O)N4CCCC4)c3)nn12,1,29*,6,-5,19,-3
Cc1scc2c1N(C(=O)CN1CCN(C)CC1)c1ccccc1NC2=O,1,98*,99*,-18,-18,-1
Nc1nc(N2CCN(c3ccccn3)CC2)nc2ccccc12,2,27*,13,-10,-18,-8
COc1ccc(OC)c2c1C(=O)C(Cl)=C(Cl)C2=O,0,61*,23,-1,-8,0
COC(=O)[C@H]1C[C@H](OC(=O)Nc2cccs2)[C@@]2(O)CN(S(=O)(=O)c3ccc(C)cc3)CC2[C@H]1C(=O)OC (stereo not given in full),2,-9,2,-4,5,3
CC(=O)OC[C@@H]1CN(Cc2ccccc2)C[C@H](n2cnc3c(NC4CCCC4)ncnc32)O1,2,-2,-3,2,4,0
Cc1cnc(C(=O)OCC(=O)c2ccc(Br)s2)cn1,0,10,0,4,1,0
CNC(=O)C1CN(C(=O)c2nn(Cc3ccccc3)c(=O)c3ccccc23)c2ccccc2O1 (stereo not given),4,2,-2,-6,-5,0
Cc1oc2nc(SCC(=O)N3CCCCC3)nc(N)c2c1C,1,-8,7,-2,20*,-3
COc1ccc(S(=O)(=O)N2CCOC2CNC(=O)C(=O)NCCc2ccc(S(N)(=O)=O)cc2)cc1 (stereo not given),1,-5,-4,3,1,0
NC(=O)c1nnn(Cc2cc(Cl)c(C(=O)c3ccc(Cl)cc3)c(Cl)c2)c1N,13,9,24,-18,2,11
COc1ccc(NC(=O)CCNC(=O)c2ccc([N+](=O)[O-])cc2)cc1S(=O)(=O)N1CCCCC1,0,-14,-2,4,22*,3
Cc1ccc(C(C(=O)NCc2ccc(F)cc2)N(CCCO)C(=O)C2COc3ccccc3O2)o1 (stereo not given),9,41*,-5,-10,-15,7
OCc1ccnc2c(O)cccc12,1,1,1,22*,7,0
CCOC(=O)C1CCCN(C(=S)Nc2ccc(OC)cc2)C1 (stereo not given),7,11,7,-18,-10,34*
Cc1nc2ccc(C(=O)N3CCN(c4ccccc4)CC3)cn2c1N(C)C(=O)CCc1ccccc1,3,-10,-1,-3,2,-2
CC1CCN(S(=O)(=O)c2ccc(NC(=O)Cn3nnc(-c4ccccc4F)n3)cc2)CC1,5,-3,31*,-22,-3,-3
CCOCCN1CCN(C2c3ccccc3CSc3ccccc32)CC1 (stereo not given),0,99*,100*,-30,-15,-20
CCCN1CCN(C(=O)C2CCCN(c3ncnc4c3nc3n4CCCCC3)C2)CC1 (stereo not given),1,-8,1,8,4,-5
CCN1C[C@@H]2[C@@H]3C(=O)N(C)C(=O)[C@@H]3[C@](Cc3ccccc3)(C1=O)N2C(=O)c1ccc(Cl)c(Cl)c1,2,-3,5,5,7,4
O=C1[C@H](c2ccccc2)[C@@H](c2ccccc2)N1c1ccncc1,-2,-19,-2,-1,-7,-3
CC(Oc1ccccc1)C(=O)Nc1ccc(C(N)=O)cc1 (stereo not given),4,4,3,-3,9,2
COC(=O)CCCCNC(=O)Nc1ccccc1,1,7,0,23*,6,1
O=C(c1ccc(Br)s1)N1CCc2ccccc2C1,1,-2,-4,19*,3,-7
CC(C)C[C@H](NC(=O)OC(C)(C)C)c1nnc(SCc2ccccc2)o1,-4,-1,0,0,-3,-5
Cc1ccc(S(=O)(=O)N2CCCCC2)cc1NC(=O)CSc1nncn1-c1ccccc1,3,-7,12,23*,10,2
COC(=O)NNC(=O)c1ccc(Cl)cc1Cl,0,3,-2,1,-3,1
